Assay type in all cases: functional
For test [1], the system named is Haemophilus influenzae. In words: Antimicrobial activity against gBLNAS Haemophilus influenzae by agar dilution method. In a few lines:
(§1)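 Agar dilution on Mueller-Hinton agar with 0.5% yeast extract, 2% defibrinated heat-treated horse blood and 15 μg/ml β-NAD+. Plates were incubated 20 h at 37°C in 5% CO2, and the MIC was read. Clinical pediatric isolates (2005–2008) were assigned to genetic resistance classes by PCR.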

Test [2] relates to Haemophilus influenzae. In words: Antimicrobial activity against gLow-BLNAR Haemophilus influenzae by agar dilution method. The procedure, abridged:
as §1
On the technique in general: Agar dilution tests growth on a series of plates holding different concentrations.

Test [3] has as its system Haemophilus influenzae. Kind of test: Antimicrobial activity against gBLNAR Haemophilus influenzae by agar dilution method. In a few lines:
(§2)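 Agar dilution MICs on Mueller-Hinton agar with 0.5% yeast extract, 2% defibrinated heat-treated horse blood and 15 μg/ml β-NAD+. Plates read after 20 h at 37°C in 5% CO2. Paediatric clinical isolates (2005–2008) assigned to genetic β-lactam resistance class by PCR. Values are MIC range, MIC50 and MIC90 per class.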

Test [4] has as its system Haemophilus influenzae. Kind of test: Antimicrobial activity against gBLPAR-TEM1 Haemophilus influenzae by agar dilution method. In a few lines:
as §2

The subject of test [5] is Haemophilus influenzae. Kind of test: Antimicrobial activity against gBLPACR-1 Haemophilus influenzae by agar dilution method. In a few lines: as §1
Test [6] has as its system Haemophilus influenzae. Kind of test: Antimicrobial activity against gBLPACR-2 Haemophilus influenzae by agar dilution method. In a few lines: as §2
The test system of test [7] is Haemophilus influenzae. Kind of test: Bactericidal activity against gBLNAR Haemophilus influenzae JPH002 assessed as reduction in bacterial load at MIC after 4 hrs by time-kill analysis. The procedure, abridged:
(§3)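 Colonies precultured on chocolate agar were suspended in MH broth to 0.5 McFarland, diluted 10-fold in MH broth with yeast extract, horse blood and β-NAD+, then grown 120 min at 37°C. 500 μl was inoculated into 9.5 ml of the same supplemented broth containing drug at the MIC or 2× MIC, with or without 10% fresh human serum. Tubes were incubated static and viable counts sampled at set intervals.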

Test [8] relates to Haemophilus influenzae. Kind of test: Bactericidal activity against gBLNAR Haemophilus influenzae JPH002 assessed as reduction in bacterial load at MIC after 6 hrs by time-kill analysis. The procedure, abridged:
as §3

Test [9] has as its system Haemophilus influenzae. Kind of test: Bactericidal activity against gBLNAR Haemophilus influenzae JPH002 assessed as reduction in bacterial load at MIC after 2 hrs by time-kill analysis in presence of 10% human serum. In a few lines:
as §3

The test system of test [10] is Haemophilus influenzae. In words: Bactericidal activity against gBLNAR Haemophilus influenzae JPH002 assessed as reduction in bacterial load at MIC after 4 hrs by time-kill analysis in presence of 10% human serum. The procedure, abridged: as §3
In test [11] the test system is Haemophilus influenzae. Kind of test: Bactericidal activity against gBLNAR Haemophilus influenzae JPH002 assessed as reduction in bacterial load at MIC after 6 hrs by time-kill analysis in presence of 10% human serum. In a few lines: as §3
Test [12] relates to Haemophilus influenzae. Kind of test: Bactericidal activity against gBLNAR Haemophilus influenzae JPH1306 assessed as reduction in bacterial load at MIC after 4 hrs by time-kill analysis. In a few lines: as §3
For test [13], the system named is Haemophilus influenzae. Kind of test: Bactericidal activity against gBLNAR Haemophilus influenzae JPH1306 assessed as reduction in bacterial load at MIC after 6 hrs by time-kill analysis. The procedure, abridged: as §3
Test [14] deals with Haemophilus influenzae. In words: Bactericidal activity against gBLNAR Haemophilus influenzae JPH1306 assessed as reduction in bacterial load at MIC after 2 hrs by time-kill analysis in presence of 10% human serum. The procedure, abridged:
as §3

The subject of test [15] is Haemophilus influenzae. Kind of test: Bactericidal activity against gBLNAR Haemophilus influenzae JPH1306 assessed as reduction in bacterial load at MIC after 4 hrs by time-kill analysis in presence of 10% human serum. The procedure, abridged:
as §3

For test [16], the system named is Haemophilus influenzae. In words: Bactericidal activity against gBLNAR Haemophilus influenzae JPH1306 assessed as reduction in bacterial load at MIC after 6 hrs by time-kill analysis in presence of 10% human serum. The procedure, abridged: as §3

Converted amounts (≈) assume the structure as drawn.

As to `CC1(C)S[C@@H]2[C@H](NC(=O)[C@H](N)c3ccc(O)cc3)C(=O)N2[C@H]1C(=O)O` [AMOXICILLIN], the MIC50 was 0.5 µg/mL (≈ 1.37 µM) against Haemophilus influenzae [1], 2 µg/mL (≈ 5.47 µM) in the test on Haemophilus influenzae [2] and 8 µg/mL (≈ 21.9 µM) against Haemophilus influenzae [3]. The results for the MIC90 in the test on Haemophilus influenzae [1], against Haemophilus influenzae [2] and in the test with Haemophilus influenzae [3] were 0.5 µg/mL (≈ 1.37 µM), 4 µg/mL (≈ 10.9 µM) and 32 µg/mL (≈ 87.6 µM), respectively. Further, the MIC in the test on Haemophilus influenzae [4] stood at 8 µg/mL (≈ 21.9 µM); in the test on Haemophilus influenzae [5] it was 8 µg/mL (≈ 21.9 µM); against Haemophilus influenzae [6] it was 2 µg/mL (≈ 5.47 µM).

On to `CC1(C)S[C@@H]2[C@H](NC(=O)[C@H](N)c3ccccc3)C(=O)N2[C@H]1C(=O)O` [AMPICILLIN], for which the MIC50 in the test on Haemophilus influenzae [1] turned out to be 0.25 µg/mL (≈ 0.715 µM); in the test on Haemophilus influenzae [2], 1 µg/mL (≈ 2.86 µM); against Haemophilus influenzae [3], 2 µg/mL (≈ 5.72 µM). Besides, the MIC90 in the test with Haemophilus influenzae [1] is 0.5 µg/mL (≈ 1.43 µM); in the test with Haemophilus influenzae [2], 1 µg/mL (≈ 2.86 µM); against Haemophilus influenzae [3] it was 8 µg/mL (≈ 22.9 µM). Further, the MIC with Haemophilus influenzae [4] came out at 8 µg/mL (≈ 22.9 µM); against Haemophilus influenzae [5], 8 µg/mL (≈ 22.9 µM); with Haemophilus influenzae [6], 2 µg/mL (≈ 5.72 µM).

For `CC[C@H]1OC(=O)[C@H](C)[C@@H](O[C@H]2C[C@@](C)(OC)[C@@H](O)[C@H](C)O2)[C@H](C)[C@@H](O[C@@H]2O[C@H](C)C[C@H](N(C)C)[C@H]2O)[C@](C)(O)C[C@@H](C)CN(C)[C@H](C)[C@@H](O)[C@]1(C)O` [AZITHROMYCIN], the MIC50 in the test on Haemophilus influenzae [1], in the test with Haemophilus influenzae [2] and in the test on Haemophilus influenzae [3] was 2 µg/mL (≈ 2.67 µM) in each case. Moreover, the MIC90 in the test with Haemophilus influenzae [1] turned out to be 4 µg/mL (≈ 5.34 µM); against Haemophilus influenzae [2], 2 µg/mL (≈ 2.67 µM); in the test with Haemophilus influenzae [3], 4 µg/mL (≈ 5.34 µM). The MIC against Haemophilus influenzae [4] was determined as 1 µg/mL (≈ 1.34 µM); against Haemophilus influenzae [5] it was 2 µg/mL (≈ 2.67 µM); against Haemophilus influenzae [6], 2 µg/mL (≈ 2.67 µM).

As for `C=CC1=C(C(=O)O)N2C(=O)[C@@H](NC(=O)/C(=N\O)c3csc(N)n3)[C@H]2SC1` [CEFDINIR], the MIC50 with Haemophilus influenzae [1] was 0.25 µg/mL (≈ 0.632 µM); in the test on Haemophilus influenzae [2], 0.5 µg/mL (≈ 1.26 µM); against Haemophilus influenzae [3], 8 µg/mL (≈ 20.2 µM). The MIC90 in the test on Haemophilus influenzae [1] came out at 0.5 µg/mL (≈ 1.26 µM); against Haemophilus influenzae [2] it was 2 µg/mL (≈ 5.06 µM); in the test on Haemophilus influenzae [3] it was 32 µg/mL (≈ 80.9 µM). Moreover, the MIC with Haemophilus influenzae [2] was found to be 0.5 µg/mL (≈ 1.26 µM); against Haemophilus influenzae [4], 0.25 µg/mL (≈ 0.632 µM); with Haemophilus influenzae [5], 1 µg/mL (≈ 2.53 µM); in the test on Haemophilus influenzae [6], 8 µg/mL (≈ 20.2 µM).

Take `CO/N=C(\C(=O)N[C@@H]1C(=O)N2C(C(=O)O)=C(COC(C)=O)CS[C@H]12)c1csc(N)n1` [CEFOTAXIME]: the MIC50 in the test on Haemophilus influenzae [1] was found to be 0.016 µg/mL (≈ 0.0351 µM); against Haemophilus influenzae [2], 0.031 µg/mL (≈ 0.0681 µM); in the test with Haemophilus influenzae [3], 0.5 µg/mL (≈ 1.1 µM). Further, the MIC90 against Haemophilus influenzae [1] was 0.031 µg/mL (≈ 0.0681 µM); with Haemophilus influenzae [2], 0.12 µg/mL (≈ 0.263 µM); against Haemophilus influenzae [3], 1 µg/mL (≈ 2.2 µM). Besides, the MIC with Haemophilus influenzae [4] was found to be 0.008 µg/mL (≈ 0.0176 µM); in the test on Haemophilus influenzae [5], 0.031 µg/mL (≈ 0.0681 µM); in the test on Haemophilus influenzae [6], 0.25 µg/mL (≈ 0.549 µM).

As for `CC[C@H]1OC(=O)[C@H](C)[C@@H](O[C@H]2C[C@@](C)(OC)[C@@H](O)[C@H](C)O2)[C@H](C)[C@@H](O[C@@H]2O[C@H](C)C[C@H](N(C)C)[C@H]2O)[C@](C)(OC)C[C@@H](C)C(=O)[C@H](C)[C@@H](O)[C@]1(C)O` [CLARITHROMYCIN], the MIC50 with Haemophilus influenzae [1], in the test on Haemophilus influenzae [2] and in the test with Haemophilus influenzae [3] was 8 µg/mL (≈ 10.7 µM) throughout. The MIC90 in the test with Haemophilus influenzae [1], in the test on Haemophilus influenzae [2] and against Haemophilus influenzae [3] was 16 µg/mL (≈ 21.4 µM) in each case. Moreover, the MIC in the test on Haemophilus influenzae [4], against Haemophilus influenzae [5] and in the test with Haemophilus influenzae [6] was 8 µg/mL (≈ 10.7 µM) throughout.

As to `C[C@@H](O)[C@H]1C(=O)N2C(C(=O)O)=C(S[C@@H]3CN[C@H](C(=O)N(C)C)C3)[C@H](C)[C@H]12` [MEROPENEM], the results for the MIC50 in the test on Haemophilus influenzae [1], with Haemophilus influenzae [2] and in the test on Haemophilus influenzae [3] were 0.063 µg/mL (≈ 0.164 µM), 0.12 µg/mL (≈ 0.313 µM) and 0.25 µg/mL (≈ 0.652 µM), respectively. The MIC90 against Haemophilus influenzae [1] was determined as 0.12 µg/mL (≈ 0.313 µM); in the test on Haemophilus influenzae [2] it was 0.25 µg/mL (≈ 0.652 µM); in the test with Haemophilus influenzae [3], 0.5 µg/mL (≈ 1.3 µM). In addition, the MIC against Haemophilus influenzae [4] is 0.031 µg/mL (≈ 0.0808 µM); against Haemophilus influenzae [5], 0.063 µg/mL (≈ 0.164 µM); in the test on Haemophilus influenzae [6], 0.063 µg/mL (≈ 0.164 µM).

Consider `C[C@@H](O)[C@H]1C(=O)N2C(C(=O)O)=C(SC3CN(C4=NCCS4)C3)[C@H](C)[C@H]12` [TEBIPENEM], for which the MIC50 against Haemophilus influenzae [1] amounted to 0.063 µg/mL (≈ 0.164 µM); in the test on Haemophilus influenzae [2] it was 0.25 µg/mL (≈ 0.652 µM); against Haemophilus influenzae [3], 0.25 µg/mL (≈ 0.652 µM). Moreover, the MIC90 in the test on Haemophilus influenzae [1] came out at 0.12 µg/mL (≈ 0.313 µM); in the test on Haemophilus influenzae [2] it was 0.5 µg/mL (≈ 1.3 µM); against Haemophilus influenzae [3], 1 µg/mL (≈ 2.61 µM). Also, the values for the MIC in the test with Haemophilus influenzae [4], with Haemophilus influenzae [5] and with Haemophilus influenzae [6] were 0.063 µg/mL (≈ 0.164 µM), 0.12 µg/mL (≈ 0.313 µM) and 0.25 µg/mL (≈ 0.652 µM), respectively. Besides, the log10cfu in the test with Haemophilus influenzae [7], in the test on Haemophilus influenzae [8], in the test with Haemophilus influenzae [9], in the test on Haemophilus influenzae [10], in the test with Haemophilus influenzae [11] and with Haemophilus influenzae [12] was 3 in each case. Also, the log10cfu in the test on Haemophilus influenzae [13], with Haemophilus influenzae [14], in the test on Haemophilus influenzae [15] and in the test on Haemophilus influenzae [16] was 3 each time.

These data come from ChEMBL document CHEMBL1649324, “In vitro activity of tebipenem, a new oral carbapenem antibiotic, against beta-lactamase-nonproducing, ampicillin-resistant Haemophilus influenzae” (2010).
